Assay results from different studies.
Lines come from different studies, so protocols differ.
Target: Calcium/calmodulin-dependent protein kinase type IV (CAMK4, Homo sapiens, UniProt Q16566)
Residues used in one study (Q16566 1-473): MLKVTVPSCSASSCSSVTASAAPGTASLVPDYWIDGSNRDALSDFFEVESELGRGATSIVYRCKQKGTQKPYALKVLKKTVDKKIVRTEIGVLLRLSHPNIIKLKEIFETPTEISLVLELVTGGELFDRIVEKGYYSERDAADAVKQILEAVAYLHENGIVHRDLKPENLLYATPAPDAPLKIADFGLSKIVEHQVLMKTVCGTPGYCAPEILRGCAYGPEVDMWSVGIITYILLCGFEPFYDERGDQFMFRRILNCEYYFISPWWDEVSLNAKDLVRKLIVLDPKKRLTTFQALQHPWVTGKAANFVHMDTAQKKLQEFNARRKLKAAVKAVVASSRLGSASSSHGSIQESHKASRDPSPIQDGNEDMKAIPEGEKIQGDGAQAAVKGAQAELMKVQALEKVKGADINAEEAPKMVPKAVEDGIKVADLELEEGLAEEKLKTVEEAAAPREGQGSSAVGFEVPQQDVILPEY

| Compound | read-out | action | method | tested at | endpoint | value |
| --- | --- | --- | --- | --- | --- | --- |
| Cc1ccc(NC(=O)c2ccc(C)c(C(F)(F)F)c2)cc1C#Cc1nn(C2CCC(O)CC2)c2ncnc(N)c12 (stereo not drawn) | cell-free assay |  |  | 10 µM | remaining signal | 93% |
| O=S(=O)(NC1CCC(c2cc(F)ccc2F)(S(=O)(=O)c2ccc(Cl)cc2)CC1)C(F)(F)F (stereo not drawn) | cell-free assay |  | competition with immobilised ligand | 1 µM | remaining binding | 100% |
| CCN(CC)CCNC(=O)c1c(C)[nH]c(/C=C2\C(=O)Nc3ccc(F)cc32)c1C | enzyme activity | inhibitor |  | 0.3 µM | inhibition | 22% |
| Cc1ccc(NC(=O)c2ccc(CN3CCN(C)CC3)cc2)cc1Nc1nc(-c2cccnc2)cs1 | cell-free assay |  |  | 0.5 µM | remaining signal | 98.6% |
| CN1CCC2(CC1)NC(=O)c1c(c3ccc(Cl)c(Cl)c3n1C)C2C#N (racemic) | thermal stability |  | DSF | 10 µM | ΔTm | -0.2 °C |
| CC(C)(O)[C@H]1CC[C@H](Nc2ccc3ncc(-c4cccc(C(F)(F)F)c4)n3n2)CC1 | enzyme activity | inhibitor |  | 1 µM | remaining activity | 107% |
| CC(C)(C)c1nc2c(s1)c1nc(N)ncc1c1ccc(NS(=O)(=O)c3c(F)cccc3F)c(F)c12 | enzyme activity | inhibitor | radiometric | 1 µM | remaining activity | 94% |
| CCc1ccccc1C(=O)Nc1n[nH]c2c(C)c(F)c(C3C(C#N)=C(C)N(C)C(C)=C3C#N)cc12 | cell-free assay |  | competition with immobilised ligand | 1 µM | remaining binding | 56% |
| COc1cc2c(Nc3ccc(Br)cc3F)ncnc2cc1OCC1CCN(C)CC1 | cell-free assay |  |  | 0.5 µM | remaining signal | 101% |
| O=C(NCc1ncc(C(F)(F)F)cc1Cl)c1ccc2c(c1)C1(CCS(=O)(=O)CC1)[C@H](C1CC1)N2S(=O)(=O)c1ccc(F)cc1 | cell-free assay |  | competition with immobilised ligand | 1 µM | remaining binding | 86% |
| CCN(CC)c1ccc(C2=NNC(=O)CC2C)cc1[N+](=O)[O-] (stereo not drawn) | enzyme activity | inhibitor |  | 10 µM | remaining activity | 102% |
| Cn1c2c(c3ccc(Cl)c(Cl)c31)C(C#N)C1(CCN(C(=O)OC(C)(C)C)CC1)NC2=O (racemic) | thermal stability |  | DSF | 10 µM | ΔTm | -0.3 °C |
| N#CCCc1ccc2c(c1)-c1[nH]c3ccc([N+](=O)[O-])cc3c1CC(=O)N2 | cell-free assay |  |  | 0.5 µM | remaining signal | 98.4% |
| CN(C)C1CCN(CC#Cc2nn(C3CCCC3)c3nc(NCc4ccccc4)ncc23)C1 (stereo not drawn) | enzyme activity | inhibitor | FRET | 0.1 µM | inhibition | 4% |
| CC(=O)c1c(NS(C)(=O)=O)c2cc(-c3ccc(Cl)cc3)c(-c3ccc(Cl)cc3Cl)nc2n(C)c1=O | cell-free assay |  | competition with immobilised ligand | 1 µM | remaining binding | 100% |
| CNC(=O)c1cc(Oc2ccc(NC(=O)Nc3ccc(Cl)c(C(F)(F)F)c3)cc2)ccn1 | enzyme activity | inhibitor |  | 0.3 µM | inhibition | -4% |
| O=C1NC(=O)c2cc(Nc3ccc(F)cc3)c(Nc3ccc(F)cc3)cc21 | cell-free assay |  |  | 0.5 µM | remaining signal | 98.7% |

| Compound | read-out | action | method | tested at | endpoint | value |
| --- | --- | --- | --- | --- | --- | --- |
| Cn1c2c(c3ccccc31)C(C#N)C(C)(C)NC2=O (stereo not drawn) | thermal stability |  | DSF | 10 µM | ΔTm | 0 °C |
| CCCOc1ccc(OC)c(F)c1C(=O)c1ccc(C(=O)N[C@@H]2CNC[C@H]2NC(=O)c2ccc3[nH]ncc3c2)cc1 | enzyme activity | inhibitor |  | 10 µM | remaining activity | 95% |
| Cc1cc(NC(=O)c2cccc3cc(-c4cccc5[nH]nc(N)c45)ccc23)ccc1F | enzyme activity | inhibitor |  | 0.1 µM | activity vs control | 104% |
| Cn1c2c(c3ccc(Cl)c(Cl)c31)C(C#N)C(C)(C)NC2=O (stereo not drawn) | thermal stability |  | DSF | 10 µM | ΔTm | 0.1 °C |
| O=C(NS(=O)(=O)c1ccc(NCC2CCOCC2)c([N+](=O)[O-])c1)c1ccc(N2CCN(Cc3ccc(C(F)(F)F)cc3-c3ccc(Cl)cc3)CC2)cc1Oc1cnc2[nH]ccc2c1 | cell-free assay |  | competition with immobilised ligand | 1 µM | remaining binding | 100% |
| Cc1ncc([N+](=O)[O-])n1C(=NO)c1ccccc1C(F)(F)F | enzyme activity | inhibitor |  | 10 µM | inhibition | 27.6% |
| O=C(Nc1cnn(-c2csc(C(=O)NC3COC3)c2)c1)Nc1c(F)cccc1Cl | enzyme activity | inhibitor |  | 5 µM | remaining activity | 98.7% |
| Cc1ccc(Nc2nccc(N(C)c3ccc4c(C)n(C)nc4c3)n2)cc1S(N)(=O)=O | cell-free assay | inhibitor |  | 0.5 µM | remaining signal | 95.9% |
| CCC(=O)N[C@@H]1CC[C@H](C(=O)N(C)c2ccc(-c3nc4ccccc4o3)cc2)C1 | cell-free assay |  | competition with immobilised ligand | 1 µM | remaining binding | 100% |
| Clc1ccc(Nc2nnc(Cc3ccncc3)c3ccccc23)cc1 | cell-free assay |  |  | 0.5 µM | remaining signal | 93.4% |
| N#CC1c2c([nH]c3c(Cl)c(Cl)ccc23)C(=O)NC12CCCCC2 (racemic) | thermal stability |  | DSF | 10 µM | ΔTm | 0.6 °C |
| O=C(NCCCC1CCCCC1)c1ccc(CNC(=O)c2cnn(-c3ccccc3)c2C(F)(F)F)cc1 | cell-free assay |  | competition with immobilised ligand | 0.1 µM | remaining binding | 100% |
| CCC1(CC)NC(=O)c2c(c3ccc(Cl)c(Cl)c3n2C)C1C#N (stereo not drawn) | thermal stability |  | DSF | 10 µM | ΔTm | -0.2 °C |
| COc1cc2ncnc(Nc3ccc(Oc4ccccc4)c(C)c3C)c2cc1OC | enzyme activity | inhibitor |  | 1 µM | inhibition | -2% |
| CC1(C)NC(=O)c2[nH]c3c(Cl)c(Cl)ccc3c2C1C#N (stereo not drawn) | thermal stability |  | DSF | 10 µM | ΔTm | -0.1 °C |
| CN([C@@H]1CCc2c(CC(=O)O)c3ccccc3n2C1)S(=O)(=O)c1ccc(F)cc1 | cell-free assay |  | competition with immobilised ligand | 1 µM | remaining binding | 85% |
